Measured values from ChEMBL document CHEMBL3352115, “Discovery of APD334: Design of a Clinical Stage Functional Antagonist of the Sphingosine-1-phosphate-1 Receptor” (ACS Med Chem Lett, 2014).
Activity calls are given as the source filed them. No cut-off for these calls is given here.

Tests used:
Canis familiaris [1] = assay: Reduction in peripheral lymphocyte count in orally dosed dog measured after 24 hrs; type: ADME, organism-based; conditions: Canis lupus familiaris
Rhesus monkey = assay: Reduction in peripheral lymphocyte count in orally dosed monkey measured after 24 hrs; type: ADME, organism-based; conditions: Macaca mulatta
[2] = Protein binding in human plasma; type: ADME, cell-free; conditions: read-out: PPB (converted)
[3] = Ratio of drug level in brain to plasma of Sprague-Dawley rat at 14.5 ug/hr/kg dosed as constant infusion measured after 48 hrs; type: ADME, organism-based; conditions: iv, read-out: BPR
Procedure, shortened: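 Male Sprague–Dawley rats given 48 h constant infusion at 14.5 μg/h/kg; brain and plasma concentrations measured at 48 h to give B/P ratio.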

Mus musculus [4] = assay: Prevention of onset and severity of disease in C57Bl/6 mouse experimental autoimmune encephalomyelitis model of multiple sclerosis at 0.3 to 3 mg/kg dosed once daily beginning on day 3 and continued to day 25; type: functional, organism-based
Procedure, shortened: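 Female C57Bl/6 mice immunized with MOG35–55 as autoantigen; oral dosing once daily from day 3 to day 25 in 0.5% methylcellulose vehicle; clinical scores followed beyond end of dosing.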

Mus musculus [5] = assay: Reduction in disease severity in C57Bl/6 mouse experimental autoimmune encephalomyelitis model of multiple sclerosis at 3 mg/kg dosed once daily beginning on day 18 and continued to day 37; type: functional, organism-based; parameters: dose 3 mg/kg
Procedure, shortened: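 Female C57Bl/6 mice with MOG35–55-induced EAE; once-daily treatment started day 18 after severe disease onset and continued to day 37; vehicle 0.5% methylcellulose; clinical scoring.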

Mus musculus [6] = assay: Reduction in inflammatory foci in C57Bl/6 mouse experimental autoimmune encephalomyelitis model of multiple sclerosis at 3 mg/kg dosed once daily beginning on day 18 and continued to day 37 by immunofluorescent staining method; type: functional, organism-based; parameters: dose 3 mg/kg
Procedure, shortened: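 Therapeutic EAE in female C57Bl/6 mice, dosing from day 18; spinal cord and brain collected day 37; cerebellum sections immunostained for CD45 and CD3 with DAPI counterstain; inflammatory foci and infiltrating lymphocytes assessed.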

Rattus norvegicus [7] = assay: Reduction in ankle diameter in Lewis rat collagen-induced arthritis model at 1 mg/kg, po qd measured on day 17 (reference value: +/- inches); type: functional
Procedure, shortened: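 Female Lewis rats with collagen-induced arthritis, prophylactic daily oral dosing; ankle diameter (inches) and body weight recorded at day 17 end point; mean ± SEM.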

Rattus norvegicus [8] = assay: Improvement histological parameters of knee and ankles in Lewis rat collagen-induced arthritis model at 3 mg/kg, po qd measured on day 17; type: functional, organism-based; parameters: dose 3 mg/kg
Cytochrome P450 1A2 = Cytochrome P450 1A2 (Homo sapiens, UniProt P05177); assay: Inhibition of CYP1A2 (unknown origin); type: ADME
Cytochrome P450 1A2, sequence (P05177 whole entry): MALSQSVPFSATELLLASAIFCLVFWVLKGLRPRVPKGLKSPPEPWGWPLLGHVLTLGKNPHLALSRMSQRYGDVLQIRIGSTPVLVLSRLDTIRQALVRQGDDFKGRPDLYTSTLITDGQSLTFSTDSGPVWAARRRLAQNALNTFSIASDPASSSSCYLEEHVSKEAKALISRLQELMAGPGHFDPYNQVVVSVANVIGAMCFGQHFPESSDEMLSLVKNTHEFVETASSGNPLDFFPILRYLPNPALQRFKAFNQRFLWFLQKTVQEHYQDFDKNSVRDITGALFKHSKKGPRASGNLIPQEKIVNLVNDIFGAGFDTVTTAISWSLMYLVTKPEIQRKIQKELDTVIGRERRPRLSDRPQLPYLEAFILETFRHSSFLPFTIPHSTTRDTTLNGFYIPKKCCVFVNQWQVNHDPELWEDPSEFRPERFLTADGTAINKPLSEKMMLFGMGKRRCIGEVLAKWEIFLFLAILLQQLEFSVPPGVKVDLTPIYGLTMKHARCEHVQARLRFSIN

[9] = Activation of Inward rectifier potassium channel in human atrial myocytes; type: cell-based; conditions: Cardiac atrium
Procedure, shortened: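 In vitro activation of the inward-rectifying potassium channel (IKACh) in human atrial myocytes, run alongside S1P as reference agonist; potency expressed as EC50.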

Salmonella typhimurium = assay: Genotoxicity in Salmonella typhimurium in presence of rat liver S9 fraction by Ames bacterial reverse mutation assay; type: toxicity, organism-based; conditions: salmonella enterica subsp. enterica serovar typhimurium
[10] = biological target: Voltage-gated inwardly rectifying potassium channel KCNH2 (Homo sapiens, UniProt Q12809); assay: Inhibition of human ERG by patch clamp assay
Voltage-gated inwardly rectifying potassium channel KCNH2, sequence (Q12809 whole entry): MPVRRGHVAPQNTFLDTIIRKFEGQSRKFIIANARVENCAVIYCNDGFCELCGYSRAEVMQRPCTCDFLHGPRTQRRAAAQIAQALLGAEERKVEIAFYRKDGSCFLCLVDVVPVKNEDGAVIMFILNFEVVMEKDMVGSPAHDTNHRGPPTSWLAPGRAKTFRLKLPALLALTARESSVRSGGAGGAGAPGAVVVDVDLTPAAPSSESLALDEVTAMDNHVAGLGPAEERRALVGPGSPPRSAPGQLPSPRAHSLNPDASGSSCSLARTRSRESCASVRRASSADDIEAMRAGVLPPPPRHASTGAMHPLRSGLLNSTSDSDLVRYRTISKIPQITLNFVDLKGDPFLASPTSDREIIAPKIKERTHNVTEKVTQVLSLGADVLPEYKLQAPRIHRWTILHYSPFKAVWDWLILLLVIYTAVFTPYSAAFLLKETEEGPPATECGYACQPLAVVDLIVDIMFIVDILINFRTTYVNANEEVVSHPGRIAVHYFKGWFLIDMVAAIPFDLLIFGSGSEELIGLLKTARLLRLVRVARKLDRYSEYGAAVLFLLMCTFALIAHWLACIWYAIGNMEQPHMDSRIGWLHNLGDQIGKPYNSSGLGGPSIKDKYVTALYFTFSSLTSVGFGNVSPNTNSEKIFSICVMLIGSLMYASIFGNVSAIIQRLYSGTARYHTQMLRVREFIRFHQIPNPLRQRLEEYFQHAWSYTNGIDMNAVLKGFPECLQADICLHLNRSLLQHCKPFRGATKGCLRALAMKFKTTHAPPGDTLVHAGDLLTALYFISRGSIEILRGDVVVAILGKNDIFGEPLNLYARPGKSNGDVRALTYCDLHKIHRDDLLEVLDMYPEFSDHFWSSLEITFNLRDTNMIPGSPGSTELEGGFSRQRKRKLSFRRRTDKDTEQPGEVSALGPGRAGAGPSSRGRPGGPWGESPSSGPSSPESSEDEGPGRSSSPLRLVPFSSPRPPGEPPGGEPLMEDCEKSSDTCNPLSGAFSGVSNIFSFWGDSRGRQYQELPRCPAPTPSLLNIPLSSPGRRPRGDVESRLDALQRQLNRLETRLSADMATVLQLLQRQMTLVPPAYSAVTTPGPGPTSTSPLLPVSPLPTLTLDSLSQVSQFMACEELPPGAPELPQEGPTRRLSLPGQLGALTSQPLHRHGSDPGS

Canis familiaris [11] = assay: Effect on pulse pressure in telemeterized dog up to 40 mg/kg; type: ADME, organism-based, Canis lupus familiaris; parameters: dose 40 mg/kg; conditions: in vivo
Procedure, shortened: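 Telemeterized dogs dosed at levels up to 40 mg/kg; pulse pressure, heart rate, body temperature and ECG parameters monitored.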

Rattus norvegicus [12] = assay: Effect on respiratory function in Sprague-Dawley rat up to 350 mg/kg; type: ADME, organism-based; parameters: dose 350 mg/kg; conditions: in vivo
Procedure, shortened: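 CNS (neurobehavioral) and respiratory safety studies in SD rats, doses up to 350 mg/kg.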

Rattus norvegicus [13] = assay: Toxicity in Sprague-Dawley rat assessed as induction of CNS clinical changes at 1000 mg/kg during 14 day repeat dose study; type: organism-based, Central nervous system; parameters: dose 1000 mg/kg; conditions: in vivo, 336 h
Procedure, shortened: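 14-day repeat-dose rat toxicity study with dose groups of 30, 100, 300 and 1000 mg/kg; animals monitored for tolerability, mortality and CNS clinical signs.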

[14] = Cmax in Sprague-Dawley rat at 1000 mg/kg; type: ADME, organism-based; parameters: dose 1000 mg/kg; conditions: in vivo
Procedure, shortened: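 Sprague–Dawley rats dosed at 300 and 1000 mg/kg in a separate dose-proportionality exposure study; Cmax determined.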

[15] = Half life in human liver microsomes; type: ADME
Procedure, shortened: (§1)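 Stability on incubation with liver microsomes of each species; half-life reported.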

[16] = biological target: Sphingosine 1-phosphate receptor 1 (Homo sapiens, UniProt P21453); assay: Induction of internalization of HA-tagged human S1P1 receptor expressed in CHO cells; type: cell-based
Sphingosine 1-phosphate receptor 1 (Homo sapiens, UniProt P21453), sequence (P21453 whole entry): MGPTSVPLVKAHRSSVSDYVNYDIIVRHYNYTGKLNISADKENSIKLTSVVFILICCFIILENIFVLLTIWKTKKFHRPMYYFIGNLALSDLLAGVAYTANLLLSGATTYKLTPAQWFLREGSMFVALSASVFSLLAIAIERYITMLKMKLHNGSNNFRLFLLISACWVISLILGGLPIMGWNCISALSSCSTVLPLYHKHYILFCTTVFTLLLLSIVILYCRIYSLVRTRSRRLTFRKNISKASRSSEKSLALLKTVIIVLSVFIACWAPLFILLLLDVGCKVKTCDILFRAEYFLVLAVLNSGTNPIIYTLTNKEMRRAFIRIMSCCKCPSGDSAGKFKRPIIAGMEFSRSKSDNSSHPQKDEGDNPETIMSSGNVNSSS
Procedure, shortened: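 CHO cells expressing HA-tagged human S1P1; receptor internalization measured, IC50 derived.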

[17] = biological target: Sphingosine 1-phosphate receptor 1 (Mus musculus, UniProt O08530); assay: Agonist activity at mouse S1P1 receptor assessed as cAMP accumulation by HTRF assay; type: functional
Sphingosine 1-phosphate receptor 1 (Mus musculus, UniProt O08530), sequence (O08530 whole entry): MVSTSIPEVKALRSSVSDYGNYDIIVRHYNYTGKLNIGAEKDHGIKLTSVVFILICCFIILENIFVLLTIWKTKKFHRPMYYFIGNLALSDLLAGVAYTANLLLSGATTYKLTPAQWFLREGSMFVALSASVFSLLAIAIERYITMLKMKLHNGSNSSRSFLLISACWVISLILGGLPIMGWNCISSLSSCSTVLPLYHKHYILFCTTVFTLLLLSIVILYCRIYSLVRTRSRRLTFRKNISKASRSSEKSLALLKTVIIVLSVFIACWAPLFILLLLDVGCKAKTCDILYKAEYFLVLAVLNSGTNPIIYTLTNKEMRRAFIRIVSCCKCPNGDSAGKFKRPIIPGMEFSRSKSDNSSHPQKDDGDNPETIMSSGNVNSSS
Procedure, shortened: (§2)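 HTRF cyclase (cAMP) functional assay at S1P1 of each species; EC50 taken as mean of three or more replicates; efficacy given as % agonism relative to S1P.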

[18] = biological target: Sphingosine 1-phosphate receptor 1 (Rattus norvegicus) (UniProt P48303); assay: Agonist activity at rat S1P1 receptor assessed as cAMP accumulation by HTRF assay relative to S1P; type: functional; procedure, shortened: as §2
Sphingosine 1-phosphate receptor 1 (Rattus norvegicus), sequence (P48303 whole entry): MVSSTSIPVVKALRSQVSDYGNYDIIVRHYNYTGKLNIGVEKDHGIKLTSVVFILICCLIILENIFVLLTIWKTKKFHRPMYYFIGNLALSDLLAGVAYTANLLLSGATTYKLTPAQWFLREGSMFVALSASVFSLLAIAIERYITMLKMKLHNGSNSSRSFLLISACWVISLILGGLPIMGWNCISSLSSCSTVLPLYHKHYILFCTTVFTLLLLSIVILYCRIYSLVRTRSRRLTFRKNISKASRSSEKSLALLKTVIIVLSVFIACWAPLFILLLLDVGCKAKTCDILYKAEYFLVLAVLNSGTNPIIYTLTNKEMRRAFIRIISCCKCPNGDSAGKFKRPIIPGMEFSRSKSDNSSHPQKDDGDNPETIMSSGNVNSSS

[19] = Half life in dog liver microsomes; type: ADME, Canis lupus familiaris; procedure, shortened: as §1
[20] = Systemic clearance in mouse at 1 mg/kg, iv; type: ADME, organism-based; parameters: dose 1 mg/kg, route intravenous; conditions: in vivo
Mus musculus [21] = assay: Systemic clearance in mouse at 1 mg/kg, iv relative to liver blood flow; type: ADME, organism-based; parameters: dose 1 mg/kg, route intravenous; conditions: in vivo
Rattus norvegicus [22] = assay: Systemic clearance in rat at 1 mg/kg, iv relative to liver blood flow; type: ADME, organism-based; parameters: dose 1 mg/kg, route intravenous; conditions: in vivo
[23] = Volume of distribution at steady state in mouse at 1 mg/kg, iv; type: ADME, organism-based; parameters: dose 1 mg/kg, route intravenous; conditions: in vivo, read-out: Vdss
[24] = Volume of distribution at steady state in dog at 1 mg/kg, iv; type: ADME, organism-based, Canis lupus familiaris; parameters: dose 1 mg/kg, route intravenous; conditions: in vivo, read-out: Vdss
[25] = Volume of distribution at steady state in monkey at 1 mg/kg, iv; type: ADME, organism-based, Macaca mulatta; parameters: dose 1 mg/kg, route intravenous; conditions: rhesus monkey, in vivo, read-out: Vdss
[26] = Cmax in mouse at 1 mg/kg, iv or 1 mg/kg, po; type: ADME, organism-based; conditions: in vivo
Procedure, shortened: (§3)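 Preclinical iv/po PK; amorphous free acid dosed orally as a suspension in 0.5% methyl cellulose; clearance and Vss from intravenous administration.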

[27] = Cmax in rat at 1 mg/kg, iv or 1 mg/kg, po; type: ADME, organism-based; conditions: in vivo
[28] = Cmax in dog at 1 mg/kg, iv or 3 mg/kg, po; type: ADME, organism-based, Canis lupus familiaris; conditions: in vivo; procedure, shortened: as §3
[29] = Tmax in mouse at 1 mg/kg, iv or 1 mg/kg, po; type: ADME, organism-based; conditions: in vivo
[30] = Tmax in dog at 1 mg/kg, iv or 3 mg/kg, po; type: ADME, organism-based, Canis lupus familiaris; conditions: in vivo
[31] = Tmax in monkey at 1 mg/kg, iv or 3 mg/kg, po; type: ADME, organism-based, Macaca mulatta; conditions: rhesus monkey, in vivo
[32] = AUC (0 to infinity) in monkey at 1 mg/kg, iv or 3 mg/kg, po; type: ADME, organism-based, Macaca mulatta; conditions: rhesus monkey, plasma; procedure, shortened: as §3
[33] = Elimination half life in mouse at 1 mg/kg, po; type: ADME, organism-based; parameters: dose 1 mg/kg, route oral; conditions: in vivo, read-out: beta t1/2 (converted); procedure, shortened: as §3
[34] = Elimination half life in dog at 3 mg/kg, po; type: ADME, organism-based, Canis lupus familiaris; parameters: dose 3 mg/kg, route oral; conditions: in vivo, read-out: beta t1/2 (converted); procedure, shortened: as §3
[35] = Oral bioavailability in rat at 1 mg/kg; type: ADME, organism-based; conditions: in vivo
[36] = Oral bioavailability in dog at 3 mg/kg; type: ADME, organism-based, Canis lupus familiaris; conditions: in vivo
[37] = Oral bioavailability in monkey at 3 mg/kg; type: ADME, organism-based, Macaca mulatta; conditions: rhesus monkey, in vivo
Mus musculus [38] = assay: Reduction in peripheral lymphocyte count in orally dosed mouse measured after 24 hrs; type: ADME, organism-based

SMILES: O=C(O)C[C@H]1CCc2c1[nH]c1ccc(OCc3ccc(C4CCCC4)c(C(F)(F)F)c3)cc21 [ETRASIMOD]
- IC50 (Canis familiaris [1]): 58 nM
- IC50 (Rhesus monkey): 98 nM
- fraction unbound [2]: 0.022
- Kp at 48 h [3]: 1.9
- Activity (Mus musculus [4]): Active
- Activity (Mus musculus [5]): Active
- Activity (Mus musculus [6]): Active
- Activity (Rattus norvegicus [7]): 0.2803 inches
- Activity (Rattus norvegicus [8]): Active
- IC50 (Cytochrome P450 1A2): > 50 µM
- EC50 [9]: 29.9 nM
- Activity (Salmonella typhimurium): Non-toxic
- IC50 [10]: > 30 µM
- Activity (Canis familiaris [11]): Non-toxic
- Activity (Rattus norvegicus [12]): Non-toxic
- Activity (Rattus norvegicus [13]): Toxic
- Cmax [14]: 183 µM
- half-life [15]: > 60 min
- IC50 [16]: 1.88 nM
- EC50 [17]: 0.44 nM
- Emax [18]: 99%
- half-life [19]: > 60 min
- clearance [20]: 1.83 mL/min/kg
- CL (Mus musculus [21]): 2%
- CL (Rattus norvegicus [22]): 3.45%
- Vd [23]: 1.93 L/kg
- Vd [24]: 0.609 L/kg
- Vd [25]: 0.411 L/kg
- Cmax [26]: 780 ng/mL
- Cmax [27]: 218 ng/mL
- Cmax [28]: 3710 ng/mL
- Tmax [29]: 8 h
- Tmax [30]: 7.33 h
- Tmax [31]: 3.33 h
- AUC(0-inf) [32]: 23100 ng·h/mL
- half-life [33]: 738 min
- half-life [34]: 1730 min
- bioavailability [35]: 54%
- bioavailability [36]: 73.2%
- bioavailability [37]: 43.8%
- IC50 (Mus musculus [38]): 101 nM
